Measured values taken from PubChem BioAssay AID463147 (The Scripps Research Institute Molecular Screening Center, 2010).
Active and inactive are the calls of the source.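 The calls were made as follows: active = fold change below 0.7, the computed hit cutoff; inactive = the rest.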

target: Nuclear receptor ROR-gamma (Homo sapiens) (UniProt P51449); assay: RORγ-driven luciferase suppression – cell-based, luminescence, single concentration, HEK293T GAL4-RORg, selectivity assay for RORA inverse agonist project, late-stage follow-up (AID 463147); conditions: HEK293T GAL4-RORg LBD luciferase reporter, 18-24 h; at 10 µM; active compounds read low
In short: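 Signal: Luciferase luminescence from UAS reporter | Assay system: HEK293T cells co-transfected with GAL4 DBD–RORγ LBD fusion plus UAS-luciferase reporter | Incubation: 20 h compound exposure, cells replated 24 h post-transfection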

Nuclear receptor ROR-gamma (Homo sapiens), sequence (P51449 whole entry, looked up, the tested form may be a part): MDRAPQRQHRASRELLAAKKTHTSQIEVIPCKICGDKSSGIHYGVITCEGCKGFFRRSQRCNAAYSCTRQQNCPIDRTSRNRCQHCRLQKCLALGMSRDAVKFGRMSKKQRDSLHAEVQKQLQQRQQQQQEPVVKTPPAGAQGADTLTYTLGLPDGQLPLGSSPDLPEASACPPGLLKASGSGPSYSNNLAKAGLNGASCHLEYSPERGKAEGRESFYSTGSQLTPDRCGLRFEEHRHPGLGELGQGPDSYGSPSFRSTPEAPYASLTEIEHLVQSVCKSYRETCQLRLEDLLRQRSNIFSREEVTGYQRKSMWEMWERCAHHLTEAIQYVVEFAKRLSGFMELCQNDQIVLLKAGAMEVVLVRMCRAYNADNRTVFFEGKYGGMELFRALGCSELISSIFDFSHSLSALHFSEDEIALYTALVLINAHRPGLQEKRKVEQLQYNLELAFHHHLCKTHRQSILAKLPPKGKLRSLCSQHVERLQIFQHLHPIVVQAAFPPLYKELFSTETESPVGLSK

Fold change, inactive:
O=C(Nc1ccc(C(O)(C(F)(F)F)C(F)(F)F)cc1)c1ccccc1C(F)(F)F 0.897
O=C(Nc1ccc(C(O)(C(F)(F)F)C(F)(F)F)cc1)c1ccc(F)cc1Cl 0.974
O=S(=O)(Nc1ccc(C(O)(C(F)(F)F)C(F)(F)F)cc1)c1cccs1 0.91
O=C(Nc1ccc(C(O)(C(F)(F)F)C(F)(F)F)cc1)c1ccc(Cl)cc1 0.873
O=C(Nc1ccc(C(O)(C(F)(F)F)C(F)(F)F)cc1)c1c(F)cccc1F 1.06
O=C(Nc1ccc(C(O)(C(F)(F)F)C(F)(F)F)cc1)c1ccc(F)cc1F 1.23
